In ChEMBL document CHEMBL1137014, “Structure-activity study of new inhibitors of human betaine-homocysteine S-methyltransferase” (J Med Chem, 2009):

Columns and labels:
[1] = biological target: T1, Betaine--homocysteine S-methyltransferase 1 (Homo sapiens) (UniProt Q93088); experiment: Inhibition of human recombinant BHMT expressed in Escherichia coli at 20 uM using 0.25 mM betaine and 0.1 mM DL-homocysteine as substrate
T1 sequence (whole entry): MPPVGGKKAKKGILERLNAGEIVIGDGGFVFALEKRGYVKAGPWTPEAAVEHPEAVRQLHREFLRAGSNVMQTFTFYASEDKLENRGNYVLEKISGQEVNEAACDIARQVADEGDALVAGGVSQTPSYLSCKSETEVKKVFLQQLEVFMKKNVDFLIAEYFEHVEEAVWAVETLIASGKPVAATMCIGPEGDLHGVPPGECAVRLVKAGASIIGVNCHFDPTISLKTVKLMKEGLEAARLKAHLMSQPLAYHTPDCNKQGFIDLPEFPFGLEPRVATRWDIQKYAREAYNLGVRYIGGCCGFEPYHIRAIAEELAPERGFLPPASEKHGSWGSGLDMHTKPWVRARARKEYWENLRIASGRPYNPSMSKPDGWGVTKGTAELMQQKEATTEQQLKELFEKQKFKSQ
Method in brief: (§1)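 Radiometric assay with 0.2 μM enzyme, preincubated with inhibitor, then 100 μM DL-homocysteine (fresh from thiolactone) and 250 μM [methyl-14C]betaine. Run in 50 mM K-phosphate pH 7.5 with 10 mM β-mercaptoethanol, 37 °C, 30 min; stopped on ice. […] Enzyme-free blanks subtracted; triplicates; activity expressed relative to no-inhibitor control.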

[2] = biological target: T1, Betaine--homocysteine S-methyltransferase 1 (Homo sapiens); experiment: Inhibition of human recombinant BHMT expressed in Escherichia coli at 1 uM using 0.25 mM betaine and 0.1 mM DL-homocysteine as substrate; method in brief: as §1
[3] = biological target: T2, Betaine--homocysteine S-methyltransferase 1 (Homo sapiens, UniProt Q93088); experiment: Inhibition of human recombinant BHMT expressed in Escherichia coli using 2 mM betaine and 1 mM DL-homocysteine as substrate
T2 sequence (Q93088 whole entry): T1 sequence (whole entry)
Method in brief: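 Same radiometric Dowex assay as for percent inhibition (0.2 μM enzyme, pH 7.5 K-phosphate, 37 °C, 30 min), but with 1 mM DL-homocysteine and 2 mM 14C-betaine. Ten inhibitor concentrations in duplicate per curve, IC50 by nonlinear regression. Three independent experiments, mean ± SEM.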

[4] = biological target: T2, Betaine--homocysteine S-methyltransferase 1; experiment: Binding affinity to human recombinant BHMT expressed in Escherichia coli by isothermal titration calorimetry
Method in brief: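 ITC at 25 °C in 50 mM HEPES/NaOH, ACES/NaOH or Tris/HCl, pH 7.5, with 5 mM β-mercaptoethanol, no substrates present. 9 μL aliquots of 50 μM ligand injected into 5.1 μM protein (monomer, quantified by amino acid analysis after dialysis) until saturation. Heats corrected for dilution using buffer-only injections and fitted to the integrated heats.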

SMILES	inhibition [1]	inhibition [2]	IC50 [3]	Kd [4]
CN(CCSCCC(N)C(=O)O)CC(=O)O (racemic)	98.5%	58.9%	2500 nM	
C[C@@H](NCCSCCC(N)C(=O)O)C(=O)O (mixture of isomers)	15.5%			
CC(C)(CCSCC[C@H](N)C(=O)O)CC(=O)O			64 nM	51 nM
NC(CCCSCCCC(=O)O)C(=O)O (racemic)	5.4%			
CN(CCCSCCC(N)C(=O)O)CC(=O)O (racemic)	79%	22.4%		
NC(CCSCCNCC(=O)O)C(=O)O (racemic)	37.1%			
C[N+](C)(CCSCCC(N)C(=O)O)CC(=O)[O-] (racemic)	23.8%	5.1%		
C[C@H](NCCSCCC(N)C(=O)O)C(=O)O (mixture of isomers)	19.8%			
CC(C)(CCSCC[C@@H](N)C(=O)O)CC(=O)O			701 nM	
C[N+](C)(CCCSCCC(N)C(=O)O)CC(=O)[O-] (racemic)	3.3%	0%		
NC(CCSSCCCC(=O)O)C(=O)O (racemic)	19.1%			
CC(C)(CCSCCC(N)C(=O)O)CC(=O)O (racemic)	100%	98.1%	84 nM	
NC(CCOCCCCC(=O)O)C(=O)O (racemic)	9.8%			
NC(CCSCCNCCC(=O)O)C(=O)O (racemic)	0%			
NC(CCCCCCCC(=O)O)C(=O)O (racemic)	2.11%			
C[C@@H](CCSCC[C@@H](N)C(=O)O)CC(=O)O (racemic)	100%	97.8%	139 nM	
NC(CCSCSCCC(=O)O)C(=O)O (racemic)	97.6%	26.3%	3260 nM	
NC(CC[Se]CCCCC(=O)O)C(=O)O (racemic)	100%	94.3%	649 nM	
C[N+](C)(CSCCC(N)C(=O)O)CC(=O)[O-] (racemic)	0%	0%		
